An excerpt weighted towards active compounds, which were near 3.7% of everything screened.
KCNQ1 pot – potentiates or activates the human KCNQ1 potassium channel. P51787. CHO-K1 KCNQ1, thallium flux FluxOR fluorescence; active compounds read high. B-score at 10 µM. 0.35% of 310,000 active. AID 2648;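 active means fluorescence ratio B-score, a plate-corrected score, at least three library SD, with initial intensity B-score within 5 SD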
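Schedule – 37 °C overnight plating, 90-min dark dye load, 20-min compound pretreatment · System – stable KCNQ1 CHO-K1 line · Probe or stimulus – thallium- and potassium-containing depolarizing buffer · Measured by – kinetic FluxOR fluorescence, 10 s baseline plus 110 s post-stimulus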
Kir21 block – Kir2.1 (mouse) channel inhibition. P35561. HEK293-Kir2.1, FluxOR thallium flux fluorescence; active compounds read low. B-score at 10 µM. 0.85% of 310,000 active;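 active means fluorescence ratio B-score at or below minus 3 SD of library scores, with starting-brightness B-score within 2 SD, cut at about -4.2 in these data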;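 further: channel flux triggered by added potassium and thallium sulfate stimulus; B-score of peak minus minimum fluorescence over baseline after thallium stimulus; more negative B-score means stronger Kir2.1 block with less thallium influx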
KCNK3 inh – human KCNK3 channel inhibition, primary screen; 0.84% of 340,000 active; CHO-KCNK3 thallium flux, FluxOR fluorescence; active compounds read low; B-score at 10 µM; O14649;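 active means B-score under library mean minus 4 SD, starting fluorescence ratio at most library mean plus 5 SD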;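 further: more negative B-score means stronger inhibition of thallium flux through KCNK3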
KCNK9 block – human KCNK9 channel inhibition; AID 488922; B-score at 10 µM; Q9NPC2; HEK293 KCNK9, FluxOR thallium flux fluorescence; active compounds read low; 1.2% of 310,000 active;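 active means ratio B-score over 3 SD below the library mean, with starting fluorescence within 5 SD of its mean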;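 further: negative B-score means less thallium flux so channel inhibition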
hERG rescue – compounds protecting human hERG from proarrhythmic drug block; Q12809; CHO-hERG, FluxOR thallium flux, dofetilide IC70 present; activation (rescue from dofetilide block), less the hit threshold, % at 10 µM; 0.51% of 310,000 active;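 active means activation above the mean of controls blocked by dofetilide plus 5 SD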;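 further: thallium influx through hERG after potassium depolarization seen as dye fluorescence rise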
Target sequence (Q12809 whole entry, looked up): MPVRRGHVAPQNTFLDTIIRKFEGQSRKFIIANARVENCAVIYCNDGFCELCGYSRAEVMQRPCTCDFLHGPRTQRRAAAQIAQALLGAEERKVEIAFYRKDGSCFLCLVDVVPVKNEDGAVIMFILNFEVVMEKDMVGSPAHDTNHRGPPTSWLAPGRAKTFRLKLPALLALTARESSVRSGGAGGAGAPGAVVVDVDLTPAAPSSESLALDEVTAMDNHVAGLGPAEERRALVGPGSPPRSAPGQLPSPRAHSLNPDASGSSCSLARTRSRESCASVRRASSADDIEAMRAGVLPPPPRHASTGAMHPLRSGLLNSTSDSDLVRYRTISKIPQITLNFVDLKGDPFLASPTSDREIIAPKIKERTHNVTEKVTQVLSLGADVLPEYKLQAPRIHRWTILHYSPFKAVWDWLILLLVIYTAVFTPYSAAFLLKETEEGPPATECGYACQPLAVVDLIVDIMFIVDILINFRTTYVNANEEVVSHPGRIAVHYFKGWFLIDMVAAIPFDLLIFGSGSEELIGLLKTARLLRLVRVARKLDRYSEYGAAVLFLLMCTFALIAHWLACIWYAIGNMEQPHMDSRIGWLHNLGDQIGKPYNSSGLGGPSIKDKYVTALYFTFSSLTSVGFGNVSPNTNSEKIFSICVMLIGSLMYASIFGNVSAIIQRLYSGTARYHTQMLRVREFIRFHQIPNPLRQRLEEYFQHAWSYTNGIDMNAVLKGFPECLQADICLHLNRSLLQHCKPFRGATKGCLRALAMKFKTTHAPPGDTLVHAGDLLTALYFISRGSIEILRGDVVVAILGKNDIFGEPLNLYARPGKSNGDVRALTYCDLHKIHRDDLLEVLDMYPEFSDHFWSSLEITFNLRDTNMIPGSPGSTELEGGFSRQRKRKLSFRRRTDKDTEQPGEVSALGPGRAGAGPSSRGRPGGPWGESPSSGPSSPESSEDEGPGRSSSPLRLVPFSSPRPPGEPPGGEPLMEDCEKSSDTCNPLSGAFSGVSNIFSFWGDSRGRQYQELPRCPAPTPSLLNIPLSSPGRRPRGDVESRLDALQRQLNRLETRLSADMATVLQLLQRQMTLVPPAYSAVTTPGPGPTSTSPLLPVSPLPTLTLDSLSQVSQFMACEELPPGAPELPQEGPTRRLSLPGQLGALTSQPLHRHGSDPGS
KCNQ1 block – inhibitors of human KCNQ1 potassium channel | CHO-K1 KCNQ1, FluxOR thallium flux fluorescence; active compounds read high | 1.3% of 310,000 active | B-score at 10 µM | AID 2642;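 active means compounds whose thallium flux B-score, printed positive for inhibition, exceeds three library SD while starting fluorescence stays within three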;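 further: channel opened by potassium depolarization with thallium stimulus after 20 min compound exposure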
The depositor's hits bear a star; i = inactive; . = not tested or not shown.

SMILES	KCNQ1 pot	Kir21 block	KCNK3 inh	KCNK9 block	hERG rescue	KCNQ1 block
O=C(Cc1ccc(Br)cc1)c1ccc(O)cc1O	i	1.42	i	-8.24*	-11.1	i
Cc1cc(/C=N/n2cnnc2)c(C)n1-c1cc(Cl)ccc1Cl	12*	-0.4	i	i	-6.8	i
COc1ccc(C(=O)/C=C/c2ccc(OCc3ccccc3)cc2)cc1CSCC(=O)O	i	-1.72	i	i	-27.2	i
CCOC(=O)C1(Cc2ccc(Cl)cc2)CCN(C(C)Cc2ccc(O)c(OC)c2)CC1 (stereo not drawn)	i	-0.96	i	i	-16.2	13*
Cc1ccc(C)c2c1[nH]c1ccc([N+](=O)[O-])cc12	i	-0.47	i	i	-6.5	8*
CC(=O)Nc1ccc(SCC(=O)Nc2ccccc2-c2ccccc2)cc1	i	-4.28*	i	i	-8.4	i
Cc1onc(-c2ccccc2)c1C(=O)Nc1nc(-c2ccccc2)cs1	i	0.76	i	i	-5.1	6*
COc1ccccc1OCCCCN1CCN(c2ccccc2OC)CC1	i	0.78	i	i	-2.7	i
Cc1ccc(S(=O)(=O)N2c3ccccc3OCC2C(C)(C)C)cc1 (stereo not drawn)	i	0.65	i	i	-8.0	i
O=C(NC(=S)Nc1ccc(N2CCOCC2)cc1)c1cccs1	i	-0.53	i	i	0.0	i
O=C(O[C@H]1[C@H](Oc2ccccc2COC(=O)C2(O)C=CCCC2=O)O[C@H](CO)[C@@H](O)[C@@H]1O)c1ccccc1 (stereo partly drawn)	i	0.01	.	i	-26.3	i
CCN(C[C@H]1N[C@@](Cc2ccccc2)(C(=O)OC)[C@H]2C(=O)N(C)C(=O)[C@@H]12)C(=O)Nc1ccc(C(F)(F)F)cc1	.	.	i	.	.	.
Cc1ccc(C(=O)COc2cc(O)c3c(=O)cc(-c4ccccc4)oc3c2)cc1	i	0.1	i	i	-1.4	i
CCc1nnc(NC(=O)CCC(=O)Nc2ccc(OC)cc2OC)s1	i	-2.5	i	i	-5.3	i
CC(=O)N1c2ccc(S(=O)(=O)N3CCC(C(=O)Nc4cccc(Cl)c4)CC3)cc2CC1C (stereo not drawn)	i	-0.08	i	i	-5.0	i
C=C(C)COc1ccc(-c2nc(N)ncc2Oc2ccccc2OC)c(O)c1	.	.	-9.22*	.	.	.
O=S(=O)(c1ccccc1)N1CCCC1c1cccs1 (stereo not drawn)	i	-5.44*	i	i	-15.2	i
CN(c1ccc(OCC(=O)OCC(=O)Nc2ccc(F)cc2)cc1)S(=O)(=O)c1ccc(Cl)cc1	i	-0.06	i	i	-3.0	i
Cn1c(N)c(C(=O)COC(=O)CNC(=O)c2ccccc2Cl)c(=O)n(C)c1=O	.	.	i	.	.	.
CC(C)CC(C(=O)NC1CCCC1)N(Cc1cccs1)C(=O)c1snc(C(N)=O)c1N (stereo not drawn)	i	-0.41	i	i	-31.8	i
Cc1ccc(-n2c(C)cc(C3N=C(N)Nc4nc5ccccc5n43)c2C)c(C)c1 (stereo not drawn)	i	0.08	i	-7.53*	-3.1	i
CC(C)Oc1ccc(S(=O)(=O)N2CCCCC2)cc1NC(=O)C1CCC1	i	-0.35	i	i	-15.9	i
COc1cc(CNC2CCCC2)cc(Cl)c1OCc1ccccc1F	i	-4.65*	i	i	-15.3	i
COC(=O)C(=Cc1ccccc1[N+](=O)[O-])C(=O)OC	i	-0.54	i	i	-7.4	i
CSCCC(NC(=O)c1ccco1)C(=O)N1CCN(C(c2ccccc2)c2ccccc2)CC1 (stereo not drawn)	.	.	i	.	.	.
SMILES	KCNQ1 pot	Kir21 block	KCNK3 inh	KCNK9 block	hERG rescue	KCNQ1 block
S=c1[nH]c(-c2ccccc2)cs1	44*	1.82	i	i	60.6*	i
CCCSc1nc(N)cc(=O)[nH]1	i	1.39	i	i	4.7*	i
CC(=O)Nc1cccc(NC(=O)CSc2nc(=O)n3cccc(C)c3n2)c1	i	-0.85	i	i	-16.1	i
c1ccc(-c2ccc(OCCCNC3CCCC3)cc2)cc1	i	-5.8*	i	i	-19.3	i
Cc1c(C(=O)NCCC2=CCCCC2)oc2ccc(S(=O)(=O)N3CCC4(CC3)OCCO4)cc12	i	-1.48	-9.1*	i	-20.6	i
Cc1cc(C)c2nc(NC(=O)c3cc(C)on3)sc2c1	24*	0.72	i	i	-0.7	i
CC/C(C)=N/NS(=O)(=O)c1ccc(C)c([N+](=O)[O-])c1	i	1.14	i	i	-7.3	i
Cc1cccc(N2CCN(C(=O)C3(S(=O)(=O)c4ccc(Cl)cc4)CC3)CC2)c1C	i	0.35	i	i	-11.1	i
Cc1c(/C=N/NC(=O)c2cccs2)c2ccccc2n1Cc1ccccc1Cl	i	-0.18	-9.31*	-7.7*	-7.8	i
C=CCn1c(=O)c(C(=O)NCCc2ccccc2)c(O)c2ccccc21	i	-0.42	i	i	-3.0	6*
CSCCNC(C)=O	i	0.3	.	i	5.5*	i
CCCCN(C(=O)c1cc(S(=O)(=O)N2CCCCCC2)ccc1OC)c1c(N)n(CCC)c(=O)[nH]c1=O	i	1.2	i	i	-6.8	i
CSc1ccc(CN2CCCC(CO)(Cc3ccccc3)C2)cc1 (stereo not drawn)	i	-4.54*	i	i	-14.3	i
Cc1cc(Br)ccc1OCC(=O)NNC(=O)C(=O)Nc1ccccc1	92*	0.37	i	i	50.8*	i
Cc1cc(C)c(S(=O)(=O)Nc2ccc(N(C)C)cc2)c(C)c1-n1cnnn1	i	-1.11	i	i	-13.3	i
CC(C)C(CCNCc1ccccn1)c1ccc(Cl)cc1 (stereo not drawn)	i	-4.37*	i	i	-4.5	i
COc1ccc2nc(NC(=O)c3ccccc3O)sc2c1	i	-0.11	i	i	-9.4	i
COc1ccc(OC)c(S(=O)(=O)N2CCC(NC(=O)c3ccccc3)CC2)c1	i	-0.06	i	-7.26*	-4.6	i
Cc1cccc(OCC(=O)N(Cc2ccc(C)o2)C2CCS(=O)(=O)C2)c1 (stereo not drawn)	i	0.53	i	i	-6.5	i
Cc1cccc(N2C(=O)N3[C@H](c4ccc(Br)cc4)[C@@H]4C(=O)N(C(C)(C)C)C(=O)[C@@H]4[C@]3(C)C2=O)c1	i	0.59	i	i	-7.0	i
Oc1oc(-c2ccccc2)nc1/C=N/c1nccs1	12*	-1.42	i	i	0.4	i
c1ccc2c(c1)oc1c(N3CCN(Cc4ccc5c(c4)OCO5)CC3)ncnc12	i	0.09	-9.52*	i	-16.9	i
CCOC(=O)c1c(NC(=O)c2ccc(C)cc2)sc2c1CC(C)(C)OC2	i	0.97	i	i	-6.8	8*
